Laboratory results taken from ChEMBL document CHEMBL4038309, “Design and Synthesis of Chlorinated and Fluorinated 7-Azaindenoisoquinolines as Potent Cytotoxic Anticancer Agents That Inhibit Topoisomerase I” (J Med Chem, 2017).
Activity calls are given as the source filed them. The rule behind the calls is not given here.

How the values were obtained:
HOP-62 = test: Antiproliferative activity against human HOP62 cells assessed as growth inhibition; type: functional
How it was run: (§1)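 NCI-60 screen: single-dose pre-screen at 10 μM, then five concentrations from 0.01 to 100 μM. Values beyond the tested range are recorded as 0.01 or 100 μM.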

HCT-116 = test: Antiproliferative activity against human HCT116 cells assessed as growth inhibition; type: functional; how it was run: as §1
SF-539 = test: Antiproliferative activity against human SF539 cells assessed as growth inhibition; type: functional; how it was run: as §1
UACC-62 = test: Antiproliferative activity against human UACC62 cells assessed as growth inhibition; type: functional; how it was run: as §1
OVCAR-3 = test: Antiproliferative activity against human OVCAR3 cells assessed as growth inhibition; type: functional; how it was run: as §1
SN12C = test: Antiproliferative activity against human SN12C cells assessed as growth inhibition; type: functional; how it was run: as §1
DU-145 = test: Antiproliferative activity against human DU145 cells assessed as growth inhibition; type: functional; how it was run: as §1
MCF7 = test: Antiproliferative activity against human MCF7 cells assessed as growth inhibition; type: functional; how it was run: as §1
[1] = molecular target: T1, DNA topoisomerase 1 (Homo sapiens) (UniProt P11387); test: Inhibition of recombinant Top1 (unknown origin) assessed as Top 1 mediated DNA cleavage using 3'-[32P]-labeled 117 bp DNA as substrate at 0.1 to 100 uM after 20 mins by PAGE analysis
T1 sequence (whole entry): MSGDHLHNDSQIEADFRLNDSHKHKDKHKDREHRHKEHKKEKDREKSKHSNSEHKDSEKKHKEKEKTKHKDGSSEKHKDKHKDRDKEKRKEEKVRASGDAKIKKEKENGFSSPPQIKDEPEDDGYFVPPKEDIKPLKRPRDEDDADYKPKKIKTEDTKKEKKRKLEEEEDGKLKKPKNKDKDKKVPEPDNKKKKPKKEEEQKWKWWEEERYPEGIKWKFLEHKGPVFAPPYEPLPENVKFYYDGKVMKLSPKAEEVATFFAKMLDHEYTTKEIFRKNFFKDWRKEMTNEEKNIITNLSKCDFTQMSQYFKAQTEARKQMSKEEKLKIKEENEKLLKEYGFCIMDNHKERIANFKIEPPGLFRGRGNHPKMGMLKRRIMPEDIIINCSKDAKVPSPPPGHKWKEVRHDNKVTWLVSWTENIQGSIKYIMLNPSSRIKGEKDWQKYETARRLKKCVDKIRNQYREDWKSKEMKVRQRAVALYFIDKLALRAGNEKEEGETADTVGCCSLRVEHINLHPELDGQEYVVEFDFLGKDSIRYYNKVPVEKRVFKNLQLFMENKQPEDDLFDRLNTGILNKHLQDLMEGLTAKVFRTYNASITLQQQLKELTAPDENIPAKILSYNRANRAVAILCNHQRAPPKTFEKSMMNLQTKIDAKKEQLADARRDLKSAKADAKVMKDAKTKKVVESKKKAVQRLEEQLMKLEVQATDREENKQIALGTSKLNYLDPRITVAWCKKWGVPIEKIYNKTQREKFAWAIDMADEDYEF
How it was run: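 About 2 nM 3'-[32P]-labeled DNA with recombinant Top1 in 10 mM Tris-HCl pH 7.5, 50 mM KCl, 5 mM MgCl2, 0.1 mM EDTA, 15 μg/mL BSA, 25 °C, 20 min. Compound at 0.1, 1, 10 and 100 μM. Stopped with 0.5% SDS and formamide dye, then run on 20% denaturing PAGE with phosphorimaging.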

[2] = Toxicity in zebrafish embryo assessed as survival at 1 uM preincubated for 1 hr measured after 24 hrs (reference value: 86.2 +/- 8.5%); set-up: species or system Danio rerio; conditions: zebrafish embryos
[3] = Toxicity in zebrafish embryo assessed as survival at 1 uM preincubated for 1 hr measured after 48 hrs (reference value: 84.4 +/- 8.5%); set-up: species or system Danio rerio; conditions: zebrafish embryos
[4] = Toxicity in zebrafish embryo assessed as survival at 1 uM preincubated for 1 hr measured after 72 hrs (reference value: 82.5 +/- 8.4%); set-up: species or system Danio rerio; conditions: zebrafish embryos
[5] = Toxicity in zebrafish embryo assessed as survival at 1 uM preincubated for 1 hr measured after 96 hrs (reference value: 82.5 +/- 8.4%); set-up: species or system Danio rerio; conditions: zebrafish embryos
[6] = Toxicity in zebrafish embryo assessed as survival at 1 uM preincubated for 1 hr measured after 120 hrs (reference value: 82.5 +/- 8.4%); set-up: species or system Danio rerio; conditions: zebrafish embryos
[7] = Toxicity in zebrafish embryo assessed as survival at 0.1 uM preincubated for 1 hr measured after 24 hrs (reference value: 86.2 +/- 8.5%); set-up: species or system Danio rerio; conditions: zebrafish embryos
[8] = Toxicity in zebrafish embryo assessed as survival at 0.1 uM preincubated for 1 hr measured after 48 hrs (reference value: 84.4 +/- 8.5%); set-up: species or system Danio rerio; conditions: zebrafish embryos
[9] = Toxicity in zebrafish embryo assessed as survival at 0.1 uM preincubated for 1 hr measured after 72 hrs (reference value: 82.5 +/- 8.4%); set-up: species or system Danio rerio; conditions: zebrafish embryos
[10] = Toxicity in zebrafish embryo assessed as survival at 0.1 uM preincubated for 1 hr measured after 96 hrs (reference value: 82.5 +/- 8.4%); set-up: species or system Danio rerio; conditions: zebrafish embryos
[11] = Toxicity in zebrafish embryo assessed as survival at 0.1 uM preincubated for 1 hr measured after 120 hrs (reference value: 82.5 +/- 8.4%); set-up: species or system Danio rerio; conditions: zebrafish embryos
[12] = Toxicity in zebrafish embryo assessed as survival at 0.01 uM preincubated for 1 hr measured after 24 hrs (reference value: 86.2 +/- 8.5%); set-up: species or system Danio rerio; conditions: zebrafish embryos
[13] = Toxicity in zebrafish embryo assessed as survival at 0.01 uM preincubated for 1 hr measured after 48 hrs (reference value: 84.4 +/- 8.5%); set-up: species or system Danio rerio; conditions: zebrafish embryos
[14] = Toxicity in zebrafish embryo assessed as survival at 0.01 uM preincubated for 1 hr measured after 72 hrs (reference value: 82.5 +/- 8.4%); set-up: species or system Danio rerio; conditions: zebrafish embryos
[15] = Toxicity in zebrafish embryo assessed as survival at 0.01 uM preincubated for 1 hr measured after 96 hrs (reference value: 82.5 +/- 8.4%); set-up: species or system Danio rerio; conditions: zebrafish embryos
[16] = Toxicity in zebrafish embryo assessed as survival at 0.01 uM preincubated for 1 hr measured after 120 hrs (reference value: 82.5 +/- 8.4%); set-up: species or system Danio rerio; conditions: zebrafish embryos
[17] = Toxicity in zebrafish embryo assessed as survival at 10 uM preincubated for 1 hr measured after 24 to 120 hrs (reference value: 82.5 to 86.2%); set-up: species or system Danio rerio; conditions: zebrafish embryos

Row | SMILES | GI50 (HOP-62) [nM] | GI50 (HCT-116) [nM] | GI50 (SF-539) [nM] | GI50 (UACC-62) [nM] | GI50 (OVCAR-3) [nM] | GI50 (SN12C) [nM] | GI50 (DU-145) [nM] | GI50 (MCF7) [nM] | Top1-mediated DNA cleavage activity (active/not active) [1] | further results
1 | COc1cnc2c(c1)C(=O)c1c-2n(CCCN2CCC(O)CC2)c(=O)c2cc(F)ccc12 | 142 | 89 | 295 | 240 | 254 | 189 | 174 | 31 | inactive | 
2 | CCNCCCn1c2c(c3ccc(F)cc3c1=O)C(=O)c1cc(OC)cnc1-2 | 149 | 136 | 320 | 341 | 282 | 151 | 215 | 42 | Active | 
3 | CNCCCn1c2c(c3ccc(F)cc3c1=O)C(=O)c1cc(OC)cnc1-2 | 142 | 143 | 368 | 608 | 263 | 211 | 202 | 34 | inactive | 
4 | COc1cnc2c(c1)C(=O)c1c-2n(CCCN2CCCC2)c(=O)c2cc(Cl)ccc12 |  |  |  |  |  |  |  |  | Active | 
5 | COc1cnc2c(c1)C(=O)c1c-2n(CCCN2CCNCC2)c(=O)c2cc(F)ccc12 | 66 | 91 | 532 | 1260 | 335 | 80 | 62 | 34 | inactive | 
6 | COc1cnc2c(c1)C(=O)c1c-2n(CCCNC(C)C)c(=O)c2cc(Cl)ccc12 | 70 | 138 | 554 | 303 | 1390 | 417 | 173 | 37 | Active | 
7 | COc1cnc2c(c1)C(=O)c1c-2n(CCCn2ccnc2)c(=O)c2cc(F)ccc12 | < 10 | < 10 | 24 | 16 | 43 | < 10 | < 10 | < 10 | Active | survival at 24 h, 1 µM [2]: 28.8%; survival at 48 h, 1 µM [3]: 0%; survival at 72 h, 1 µM [4]: 0%; survival at 96 h, 1 µM [5]: 0%; survival at 120 h, 1 µM [6]: 0%; survival at 24 h, 0.1 µM [7]: 86.2%; survival at 48 h, 0.1 µM [8]: 62.5%; survival at 72 h, 0.1 µM [9]: 45.6%; survival at 96 h, 0.1 µM [10]: 45.6%; survival at 120 h, 0.1 µM [11]: 45.6%; survival at 24 h, 0.01 µM [12]: 87.5%; survival at 48 h, 0.01 µM [13]: 87.5%; survival at 72 h, 0.01 µM [14]: 87.5%; survival at 96 h, 0.01 µM [15]: 87.5%; survival at 120 h, 0.01 µM [16]: 87.5%; survival at 10 µM [17]: 0%
8 | COc1cnc2c(c1)C(=O)c1c-2n(CCCN2CCOCC2)c(=O)c2cc(Cl)ccc12 | 270 | 160 | 230 | 180 | 780 |  | 410 | 90 | Active | 
9 | CNCCCn1c2c(c3ccc(Cl)cc3c1=O)C(=O)c1cc(OC)cnc1-2 | 220 | 550 | 730 | 574 | 1410 | 1180 | 331 | 46 | Active | 
10 | COc1cnc2c(c1)C(=O)c1c-2n(CCCNC2=NCCS2)c(=O)c2cc(Cl)ccc12 | 42 | 350 | 470 | 95 | 1300 |  | 92 | 36 | Active | 
11 | COc1cnc2c(c1)C(=O)c1c-2n(CCCN2CCOCC2)c(=O)c2cc(F)ccc12 | 187 | 115 | 228 | 235 | 250 | 320 | 341 | 44 | Active | 
12 | COc1cnc2c(c1)C(=O)c1c-2n(CCCN2CCOCC2)c(=O)c2cc([N+](=O)[O-])ccc12 |  |  |  |  |  |  |  |  | Active | 
13 | O=C1c2ccccc2-c2c1c1ccc([N+](=O)[O-])cc1c(=O)n2CCCn1ccnc1 |  |  |  |  |  |  |  |  | Active | 
14 | COc1cnc2c(c1)C(=O)c1c-2n(CCCn2ccnc2)c(=O)c2cc([N+](=O)[O-])ccc12 |  |  |  |  |  |  |  |  | Active | survival at 24 h, 1 µM [2]: 0%; survival at 48 h, 1 µM [3]: 0%; survival at 72 h, 1 µM [4]: 0%; survival at 96 h, 1 µM [5]: 0%; survival at 120 h, 1 µM [6]: 0%; survival at 24 h, 0.1 µM [7]: 5.6%; survival at 48 h, 0.1 µM [8]: 0%; survival at 72 h, 0.1 µM [9]: 0%; survival at 96 h, 0.1 µM [10]: 0%; survival at 120 h, 0.1 µM [11]: 0%; survival at 24 h, 0.01 µM [12]: 62.5%; survival at 48 h, 0.01 µM [13]: 55.6%; survival at 72 h, 0.01 µM [14]: 45%; survival at 96 h, 0.01 µM [15]: 45%; survival at 120 h, 0.01 µM [16]: 45%; survival at 10 µM [17]: 0%
15 | COc1cnc2c(c1)C(=O)c1c-2n(CCCN2CCNCC2)c(=O)c2cc(Cl)ccc12 | 200 | 298 | 1330 | 1430 | 1430 | 489 | 242 | 89 | inactive | 
16 | O=C1c2ccccc2-c2c1c1ccc(Cl)cc1c(=O)n2CCCn1ccnc1 |  |  |  | 74 |  | 110 |  | 31 | Active | 
17 | COc1cnc2c(c1)C(=O)c1c-2n(CCCN2CCCC2)c(=O)c2cc(F)ccc12 | 212 | 153 | 360 | 471 | 307 | 241 | 211 | 48 | Active | 
18 | COc1cnc2c(c1)C(=O)c1c-2n(CCCNC2=NCCS2)c(=O)c2cc(F)ccc12 | 59 | 82 | 305 | 344 | 567 | 238 | 144 | 33 | Active | 
19 | COc1cnc2c(c1)C(=O)c1c-2n(CCCNC(C)C)c(=O)c2cc(F)ccc12 | 107 | 93 | 248 | 271 | 190 | 164 | 210 | 31 | Active | 
